MrgX1 PAM – positive allosteric modulators of MrgX1, primary screen, HEK293 cells, Fluo-4 calcium flux; Mas-related G-protein coupled receptor member X1 (Homo sapiens), Q96LB2; FDSS; stronger effect = higher value; B-score at 10 µM; 0.63% of 310,000 active;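 active means plate-corrected calcium response at least 3 library SD above typical, normal starting fluorescence, not activating the receptor alone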;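 further: compound read alongside a low EC10 to EC30 dose of BAM8-22 agonist; peak minus trough fluorescence over baseline measured at the second addition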
Target sequence (Q96LB2 whole entry, looked up): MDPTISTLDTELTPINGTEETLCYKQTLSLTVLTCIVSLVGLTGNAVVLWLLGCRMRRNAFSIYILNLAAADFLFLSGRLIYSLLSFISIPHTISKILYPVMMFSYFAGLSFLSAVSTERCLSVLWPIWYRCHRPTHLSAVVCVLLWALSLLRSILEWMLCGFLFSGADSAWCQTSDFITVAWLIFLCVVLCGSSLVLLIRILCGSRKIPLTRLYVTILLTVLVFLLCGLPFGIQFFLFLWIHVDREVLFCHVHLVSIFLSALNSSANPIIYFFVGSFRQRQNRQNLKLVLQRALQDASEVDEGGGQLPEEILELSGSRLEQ
MrgX1 agonist – agonists of human MrgX1 receptor, primary screen, HEK293 cells, Fluo-4 calcium flux; Mas-related G-protein coupled receptor member X1 (Homo sapiens), Q96LB2; Fluo-4 calcium fluorescence, agonist mode; stronger effect = higher value; B-score at 10 µM; 0.44% of 310,000 active; AID 588627, 2011;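 active means calcium response B-score plate-corrected fluorescence ratio at least 3 library SD, with starting fluorescence B-score inside 5 SD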
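System – MrgX1-expressing HEK293 cells · Incubation – cells plated overnight, dye loaded 0.5 h 37 °C, 0.5 h room temperature · Technique – kinetic Fluo-4 NW fluorescence of intracellular calcium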
RGS4 act – RGS4 potentiators or activators, primary screen, cell-based, HEK293 M3R inducible RGS4, calcium flux | carbachol calcium flux Fluo4; stronger effect = lower value | 0.92% of 310,000 active | B-score at 10 µM | AID 463111, 2010;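 active means B-score of the integrated calcium signal more than 4 SD below the library mean, with starting fluorescence not abnormally high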;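 further: negative B-score means reduced calcium response which marks RGS4 activation or potentiation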
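Detection: kinetic calcium fluorescence imaging with Fluo4-AM dye, 2 µM / Material: HEK293 cells with stable M3R and inducible RGS4 / Schedule: recording 10 s baseline at 1 Hz, 100 s post-agonist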
RGS4 inh – RGS4 inhibitors, primary screen, cell-based, HEK293 M3R inducible RGS4, calcium flux | B-score at 10 µM | 0.45% of 310,000 active | AID 463165, 2010 | Fluo-4 calcium flux; stronger effect = higher value; triggered by carbachol at its EC20 | Regulator of G-protein signaling 4 (Homo sapiens), P49798;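 active means B-score, a plate-corrected calcium signal, over three deviations above library mean, with baseline fluorescence within five deviations of library mean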;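 further: RGS4 expression induced by doxycycline in cells with stable M3 receptor; B-score is computed from the integrated fluorescence ratio over baseline after carbachol; higher B-score means a larger calcium signal and so more RGS4 inhibition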
Target sequence (P49798 whole entry, looked up): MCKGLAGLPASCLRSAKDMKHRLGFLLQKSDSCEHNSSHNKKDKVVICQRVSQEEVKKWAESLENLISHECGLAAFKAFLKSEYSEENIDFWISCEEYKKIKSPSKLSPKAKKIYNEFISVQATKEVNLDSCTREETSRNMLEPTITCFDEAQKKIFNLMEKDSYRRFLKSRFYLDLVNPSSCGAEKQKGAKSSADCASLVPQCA
MrgX1 antagonist – antagonists of human MrgX1 receptor, primary screen, HEK293 cells, Fluo-4 calcium flux | B-score at 10 µM | 1.3% of 310,000 active | BAM8-22 antagonism; stronger effect = lower value | Mas-related G-protein coupled receptor member X1 (Homo sapiens), Q96LB2;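 active means calcium-response B-score plate-corrected more than 3 library SD below zero, starting fluorescence within 5 deviations, no agonist response on first addition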;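 further: peak minus trough fluorescence over baseline after final BAM8-22 challenge near maximal dose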
RGS4 inh valid – enhanced carbachol calcium response, M3R/RGS4 cells, RGS4 inhibitor project, cell-based, validation screen, HEK293 M3R/RGS4, calcium flux; shares compounds with RGS4 inh; carbachol calcium Fluo-4 fluorescence; carbachol added at its EC20; 0 = buffer wells, 100 = carbachol control; calcium response, % at 10 µM; 65% of 1,700 active; AID 492999, 2010;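 active means duplicate-averaged calcium response above the buffer-only control mean plus 5 SD of those controls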;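 further: integrated fluorescence ratio F max minus min over baseline F0; higher response in RGS4-induced cells means RGS4 inhibition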
M3R Ca ctr – carbachol calcium response in non-induced M3R cells, confirmation, counter-screen for RGS4 inhibitor project, cell-based, HEK293 M3R. shares compounds with RGS4 inh. carbachol calcium Fluo-4; submaximal (EC20) carbachol stimulus; buffer wells 0%, carbachol control wells 100%. activity (percent), % at 10 µM. 20% of 1,900 active. AID 493000, 2010; call rule not given here;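 further: RGS4 induction absent so cells express M3R without RGS4; higher means more calcium signal and flags a non-specific hit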
M3R basal Ca ctr – second RGS4 inhibitor counter-screen in uninduced cells lacking carbachol. 22% of 1,900 active. calcium response (agonist-mode artifact), % at 10 µM. shares compounds with RGS4 inh. HEK293 M3R/RGS4 non-induced, Fluo-4 calcium, no carbachol; normalised: buffer wells 0%, carbachol wells 100%;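 active means duplicate-averaged calcium rise in uninduced cells above buffer wells' mean plus 5 SD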
The depositor's hits bear a star; i = inactive; . = not tested or not shown. A selection: hits, their analogues and other compounds. The true share with any hit is near 3.5%.

SMILES	MrgX1 PAM	MrgX1 agonist	RGS4 act	RGS4 inh	MrgX1 antagonist	RGS4 inh valid	M3R Ca ctr	M3R basal Ca ctr
Cc1cccc(C(=O)Nc2ccc(C(=O)/C=C/c3cccnc3)cc2)c1	i	i	i	i	i	.	.	.
COc1ccccc1/C=C/C=C(\C#N)C(=O)NC(C)c1ccccc1 (stereo not given)	i	i	i	i	i	.	.	.
COc1cccc2cc(C(=O)CS(=O)(=O)c3ccc(C(C)(C)C)cc3)c(=O)oc12	i	i	i	i	i	.	.	.
CC(NC(=O)c1cn(C(C)c2ccccc2F)nn1)c1ccncc1 (stereo not given)	i	i	i	i	i	.	.	.
Fc1ccc2c(c1)/C(=N/Nc1ccccn1)CCS2	i	i	i	11.7*	i	14.5%*	i	i
Cc1[nH]nc(-c2ccc(O)cc2O)c1-c1nc2ccccc2s1	i	i	i	7.57*	i	21.0%*	i	25.5%*
COc1ccccc1C(=O)NC(=O)COC(=O)CNC(=O)c1ccc(Cl)c([N+](=O)[O-])c1	i	i	i	i	i	.	.	.
CC(Nc1nc(-c2cccc(Br)c2)cs1)c1nc2cc(Cl)c(N3CCCCC3)cc2n1CCOCCO (stereo not given)	i	i	i	8.25*	i	10.0%*	i	i
CCCOc1ccc2c(c1)C(=NN=C(N)N)c1cc(OCCC)ccc1-2	i	i	i	4.73*	i	8.0%*	i	i
CCN(CC(=O)Nc1ccc(NC(C)=O)cc1)C(=O)COc1ccc2ccccc2c1	i	i	i	i	i	.	.	.
C/C(=N\N=C(/N)SC1CC(=O)N(c2ccc(Cl)c(Cl)c2)C1=O)c1cccs1 (stereo not given)	i	i	i	6.36*	i	5.5%*	i	i
CC(=O)C(c1ccccc1)C(c1ccccc1)C(C)[N+](=O)[O-] (stereo not given)	i	i	i	i	i	.	.	.
O=C(CCl)Nc1nc(-c2ccco2)c(-c2ccco2)s1	i	i	i	5.75*	i	i	i	i
CSCCC(NC(=O)c1ccccc1)C(=O)N1CCN(C(c2ccccc2)c2ccccc2)CC1 (stereo not given)	i	i	i	i	i	.	.	.
CCn1cc(C(=O)N[C@H](C(=O)NCCN2CCOCC2)C(C)C)c(=O)c2cc3c(cc21)OCO3	i	i	i	i	i	.	.	.
Cc1ccccc1-n1c(SCC(=O)N/N=C/c2sccc2C)nc2ccccc2c1=O	i	i	i	5.54*	i	i	i	i
O=C(/C=C/c1ccc([N+](=O)[O-])cc1)c1cccs1	i	i	i	11.9*	i	8.0%*	37.5%*	i
CCn1c(=O)c([N+](=O)[O-])c(Cl)c2ccccc21	10.2*	i	i	6.58*	i	8.5%*	i	9.5%*
Cc1noc(NS(=O)(=O)c2ccc(N/C=C\C(=O)c3cccc4ccccc34)cc2)c1C	i	i	i	5.92*	i	i	i	i
Cc1cccc2sc(NNC(=O)c3ccc(S(=O)(=O)N4CCCC(C)C4)cc3)nc12 (stereo not given)	i	i	i	i	i	i	i	i
O=C/C=C/c1coc2ccc3ccccc3c2c1=O	i	i	i	15.4*	i	13.0%*	36.5%*	i
O=C(Cc1cccc(C(F)(F)F)c1)OCN1C(=O)c2ccccc2C1=O	i	i	i	i	i	.	.	.
C=CCNC(=S)NNc1nc2c(c(=O)[nH]1)C1(CCCCC1)Cc1ccccc1-2	i	i	i	10.7*	i	34.0%*	i	i
S=C(Nc1ccccc1)Nc1nc2ccccc2n1CCOc1ccc(Br)cc1	i	i	i	5.05*	i	10.5%*	i	i
CCn1c(Sc2ccc([N+](=O)[O-])cn2)nnc1-c1ccco1	i	i	i	i	i	.	.	.
SMILES	MrgX1 PAM	MrgX1 agonist	RGS4 act	RGS4 inh	MrgX1 antagonist	RGS4 inh valid	M3R Ca ctr	M3R basal Ca ctr
Cc1nn2c(-c3ccccc3)ccnc2c1Br	i	i	i	i	i	i	i	i
O=C(/C=C/NNC(=O)c1ccc(Cl)cc1)c1ccccc1	i	i	i	6.12*	i	i	i	i
COc1ccc(-c2c(-c3ccc(OCC(=O)NN)cc3O)n[nH]c2C(F)(F)F)cc1	i	i	i	12.3*	i	27.5%*	29.0%*	i
NS(=O)(=O)c1ccc(NC(=O)NC2CC(=O)N(c3ccc4c(c3)OCCO4)C2)cc1 (stereo not given)	i	i	i	i	i	.	.	.
Cc1ccc(C2CC(c3ccccc3OC(F)F)Nc3ncnn32)cc1 (stereo not given)	i	i	i	i	i	.	i	i
COc1ccc(CCNC(=O)c2csc3c2CCCC3)cc1	i	i	i	i	i	.	.	.
CC(=O)c1ccc(NC(=O)NC2CC(=O)N(c3ccc4c(c3)OCCO4)C2)cc1 (stereo not given)	i	i	i	i	i	.	.	.
Cc1c(CN2CCC(CO)(CC3CCCCO3)CC2)cnn1C (stereo not given)	i	i	i	i	i	.	.	.
CCCC(=O)N(C1CC(C)C(C#N)(C#N)C1(C#N)C#N)N(C)C (stereo not given)	i	i	i	7.68*	i	29.5%*	i	22.5%*
CC1=NOC(=O)/C1=C\c1ccc(-c2ccccc2Br)o1	.	.	i	i	.	.	.	.
CCn1c(=O)cc(C(=O)OC)sc1=Nc1ccc(F)c(F)c1	i	i	i	12.6*	i	56.0%*	79.5%*	i
CN1C(=O)/C(=C\C=C2/CCCN2C)N(C)C1=S	i	i	i	i	i	.	.	.
